Assay [1] can be described thus: inhibitors of TNFa-induced NFkB p65 translocation, primary screen, imaging, HUVEC, MLSMR starter and 10KST1 sets (AID 438;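 active = inhibition above 20% together with a positive visual image hit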;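 also: compound added about 3h40 before a 20 min TNFalpha stimulation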;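 as to inhibition: signal is the nuclear over cytoplasmic p65 intensity ratio per well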). To be noted: HUVEC TNFa-induced p65 nuclear translocation; cell count: measured here: nuclei count (cytotoxicity indicator), at 2.08 µM; inhibition: at 2 µM, stronger effect = higher value, 0% TNFa-plus-vehicle, 100% no-TNFa wells.
Assay [2] is described as follows: endothelial E-selectin expression blockers – imaging, HUVEC, immunofluorescence, MLSMR starter and 10KST1 sets, primary screen (AID 487;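 active = visually confirmed hit in the image check and inhibition above 20%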;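 as to inhibition: signal is fraction of cell area covered by stained E-selectin grains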;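 as to nuclei count: 100% = median nuclei count of all wells on the same plate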). Conditions: HUVEC TNFalpha-induced E-selectin immunofluorescence imaging, at 2 µM; inhibition: stronger effect = higher value; nuclei count: measured here: cell number, toxicity.
Assay [3] is described as follows: Primary imaging screen for DUSP6 inhibitors that restore phospho-Erk in transfected HeLa cells, chemical complementation (AID 609;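 active = compounds giving at least 50% inhibition in the cell-based MKP-3 phosphatase rescue imaging test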;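 as to inhibition: phospho-Erk level distribution per well compared with pooled transfected vehicle control wells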). Conditions: HeLa MKP-3 transfected, phospho-Erk imaging KS statistic, at 10 µM, cells stimulated with TPA for 15 min.
Assay [4] has as its target Dual specificity protein phosphatase 6 (Homo sapiens) (UniProt Q16828). The assay is described as above. Conditions: HeLa MKP-3 transfected, phospho-Erk imaging KS statistic; at 10 µM; stronger effect = higher value; cells stimulated with TPA for 15 min.
Assay [5] has as its target Voltage-gated potassium channel subunit beta-2 (Rattus norvegicus) (UniProt P62483). Briefly: inhibitors of rat Kvbeta2 reductase activity – biochemical, NADPH fluorescence, primary screen (AID 622;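 active = fluorescence slope higher than the sample average by over 3 SD, cut at about -0.22 in these data, passing the limit was not always enough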;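 also: slope of raw intensity against log time taken from 70 to 1610 s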). To be noted: recombinant KvBeta, 4-cyanobenzaldehyde reduction, at 10 µM, stronger effect = higher value.
Assay [6] has the same target. In words: enhancers of rat Kvbeta2 NADPH turnover – biochemical, NADPH fluorescence, primary screen (AID 623;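 active = NADPH fluorescence slope more negative than the mean of all samples by about 3 SD, 99.7% confidence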;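 also: fluorescence intensity change per second fitted from 20 to 320 s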). Conditions: Recombinant KvBeta, NADPH fluorescence decrease slope, 10 min; at 10 µM; stronger effect = lower value.
Assay [7] addresses Alpha-2C adrenergic receptor (Homo sapiens) (UniProt P18825). Briefly: compounds altering alpha2C-coupled GIRK flux – cell-based, HEK293 alpha2C/GIRK1/2, thallium flux, primary screen (AID 624).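 Also: slope of fluorescence ratio to pre-addition baseline per second over 15 to 24 s.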 Conditions: thallium flux BTC fluorescence, at 10 µM, actives lie on both sides.
Assay [8] is described as follows: inhibitors of larval lipid processing in zebrafish, primary screen, whole organism, PED6 fluorescence, gall bladder and intestine (AID 686;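 active = a full or partial loss of lipid-probe fluorescence in the fish gall bladder, intestine or both, judged by eye; inactive = no fluorescence loss, or compound toxic to the fish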;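 also: larvae 5 to 7 days old with five fish per well; signal comes from phospholipase A2 cleavage of quenched PED6 carried via bile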). Conditions: Zebrafish larvae PED6 lipid processing, fluorescence scoring; screened at 20 µM (by protocol). In a few lines: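 Incubation: overnight exposure of larvae to compound plus PED6 / Test system: live zebrafish larvae aged 5-7 days, whole organism / Amount: 5 larvae per well / Read-out basis: visual per-well fluorescence inhibition score / Signal: visual fluorescence microscopy scoring of gall bladder, gut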

Assay [9] can be described thus: loss of swimming-algae plug formation – whole organism, Chlamydomonas reinhardtii, WT vs cilia-less mutant, absorbance, 96-well, primary screen (AID 463189;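 active = inhibition at or above 50% relative to wild type and mutant plate controls; inactive = inhibition below 50%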;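 also: 0% = wild type cc124 cells in DMSO and 100% = ciliumless bld1 mutant cells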). To be noted: Chlamydomonas reinhardtii gravitaxis, OD600 absorbance, 2 days; at 10 µM; stronger effect = higher value.
The mark [10] stands for this setting: measured here: cell density z-score.
Setting [11] is: measured here: nuclear c-Myc green intensity z-score.
[12] abbreviates: measured here: nuclear pErk red intensity z-score, stronger effect = higher value.

Structures are written as SMILES. Activity calls are given as the source filed them.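 The calls were made as follows, unless noted: active = fluorescence slope after compound addition differing from the mean of all screened samples at 99.7% confidence, in either direction; inactive = the rest.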

Sequence of Alpha-2C adrenergic receptor (Homo sapiens) (P18825 whole entry, looked up): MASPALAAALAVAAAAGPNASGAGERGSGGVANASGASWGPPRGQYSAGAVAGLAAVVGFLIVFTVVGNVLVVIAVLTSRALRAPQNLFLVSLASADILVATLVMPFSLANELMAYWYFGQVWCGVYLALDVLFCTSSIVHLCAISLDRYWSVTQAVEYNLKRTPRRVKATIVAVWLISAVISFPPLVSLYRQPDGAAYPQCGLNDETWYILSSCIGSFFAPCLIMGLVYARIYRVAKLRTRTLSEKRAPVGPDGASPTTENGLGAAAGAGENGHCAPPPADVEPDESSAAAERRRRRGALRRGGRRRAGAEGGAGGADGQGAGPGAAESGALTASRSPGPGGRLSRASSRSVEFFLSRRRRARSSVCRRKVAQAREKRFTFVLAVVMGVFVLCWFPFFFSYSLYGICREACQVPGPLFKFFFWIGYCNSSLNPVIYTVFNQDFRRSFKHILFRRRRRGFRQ
Sequence of Voltage-gated potassium channel subunit beta-2 (Rattus norvegicus) (P62483 whole entry, looked up): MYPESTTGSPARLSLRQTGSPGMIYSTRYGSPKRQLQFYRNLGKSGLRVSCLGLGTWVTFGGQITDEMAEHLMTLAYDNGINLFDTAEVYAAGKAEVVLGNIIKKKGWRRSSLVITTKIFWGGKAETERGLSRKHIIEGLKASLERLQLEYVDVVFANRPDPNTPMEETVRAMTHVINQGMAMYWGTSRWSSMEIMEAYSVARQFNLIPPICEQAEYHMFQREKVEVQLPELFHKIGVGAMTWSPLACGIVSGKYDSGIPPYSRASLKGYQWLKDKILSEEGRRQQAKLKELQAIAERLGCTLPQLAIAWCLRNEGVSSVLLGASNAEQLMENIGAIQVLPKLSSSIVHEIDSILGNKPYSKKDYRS
Sequence of Dual specificity protein phosphatase 6 (Homo sapiens) (Q16828 whole entry, looked up): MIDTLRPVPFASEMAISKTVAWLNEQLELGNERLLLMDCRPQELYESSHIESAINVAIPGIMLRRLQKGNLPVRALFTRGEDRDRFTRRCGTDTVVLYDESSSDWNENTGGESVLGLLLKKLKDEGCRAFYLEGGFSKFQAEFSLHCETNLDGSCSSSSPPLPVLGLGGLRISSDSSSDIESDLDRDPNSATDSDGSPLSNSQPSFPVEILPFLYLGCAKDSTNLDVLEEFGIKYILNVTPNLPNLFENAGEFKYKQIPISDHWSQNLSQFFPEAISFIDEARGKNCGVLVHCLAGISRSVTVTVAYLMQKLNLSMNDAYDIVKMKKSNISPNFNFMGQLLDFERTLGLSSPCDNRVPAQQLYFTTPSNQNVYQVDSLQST

`Cc1ccc(OCc2nnc(NC(=O)c3ccco3)s2)c(C)c1`: in [1], the cell count is 438. Further, the inhibition in assay [1] was -7.3% (inactive); in assay [2], 15.6% (inactive); in assay [4] it was -1.12% (inactive); in assay [9], -4.85% (inactive). The molecule also displayed a nuclei count in [2] of 106%. In addition, the z-score in assay [3] (setting [10]) is -0.686; in assay [3] (setting [11]) it was -0.603; in assay [3] (setting [12]), 0.0542. The fluorescence slope in assay [5] is -0.308 (inactive). The NADPH fluorescence slope in [6] was -1.3e-05 (inactive). For the same molecule, the slope in assay [7] is 0.00608 (inactive). In addition, the outcome in assay [8] was inactive.
As for `COCc1[nH]nc2c1C(c1ccnc3ccccc13)C(C#N)=C(N)O2` (stereo unspecified), in assay [1], the cell count was 589. For the same molecule, the inhibition is -5% (inactive) in assay [1], 26.1% (inactive) in assay [2], 29.9% (inactive) in assay [4] and 15.7% (inactive) in assay [9]. In assay [2], the nuclei count stood at 102%. The z-score in assay [3] (setting [10]) is 0.598; in [3] (setting [11]), -2.1; in assay [3] (setting [12]) it was -0.301. For the same molecule, in assay [5], the fluorescence slope was -0.519 (inactive). The NADPH fluorescence slope in assay [6] is -1.8e-05 (inactive). The slope in [7] is 0.00587 (inactive). The outcome in assay [8] was inactive.
`CCOCCSc1nc2c(c(=O)[nH]c(=O)n2C)n1CCCc1ccccc1`: in assay [1], the cell count came to 487. The inhibition was -2.4% (inactive) in assay [1], -80.2% (inactive) in assay [2], -3.5% (inactive) in [4] and -2.75% (inactive) in assay [9]. Besides, the nuclei count in assay [2] was found to be 133%. In addition, the values for the z-score in [3] (setting [10]), in [3] (setting [11]) and in assay [3] (setting [12]) were 0.294, -0.866 and -0.255, respectively. For the same molecule, in assay [5], the fluorescence slope was -0.515 (inactive). For the same molecule, in [6], the NADPH fluorescence slope is -6.3e-05 (inactive). In addition, the slope in assay [7] was 0.00557 (inactive). The call in assay [8] was inactive.
For `COC(=O)c1n[nH]c2ccccc12`, in [1], the cell count came to 323. The inhibition in assay [1] is 0.5% (inactive); in assay [2], -157% (inactive); in [4], -0.624% (inactive); in assay [9], 17.4% (inactive). Moreover, the nuclei count in assay [2] worked out at 119%. For the same molecule, the z-score is -0.132 in [3] (setting [10]), 0.244 in [3] (setting [11]) and -1.14 in assay [3] (setting [12]). In addition, the fluorescence slope in assay [5] was -0.287 (inactive). In [6], the NADPH fluorescence slope is -1.1e-05 (inactive). Besides, in assay [7], the slope is 0.00523 (inactive). Also, the molecule was called inactive in assay [8].
For `O=C(c1cccs1)N1CCC(N2CCN(c3ccccc3)CC2)CC1`, in assay [1], the cell count was found to be 390. The inhibition in [1] was -7.3% (inactive); in assay [2], -50.1% (inactive); in [4], 11.3% (inactive); in [9], 43.7% (inactive). In assay [2], the nuclei count came out at 119%. Moreover, the z-score was 0.783 in [3] (setting [10]), 0.365 in [3] (setting [11]) and -0.94 in assay [3] (setting [12]). Also, in assay [5], the fluorescence slope is -0.378 (inactive). The NADPH fluorescence slope in assay [6] was -1.9e-05 (inactive). In addition, the slope in [7] was 0.00799 (inactive). Also, the result in assay [8] was inactive.
As to `C=CCn1c(=S)[nH]c2ccccc2c1=O`, the cell count in assay [1] is 649. Further, the inhibition in [1] is 1.8% (inactive); in assay [2] it was -30.6% (inactive); in assay [4] it was 5.57% (inactive); in [9], -14.1% (inactive). In addition, in assay [2], the nuclei count worked out at 130%. For the same molecule, the z-score in assay [3] (setting [10]) was -0.515; in [3] (setting [11]), 0.859; in assay [3] (setting [12]), 0.00467. In assay [5], the fluorescence slope was -0.46 (inactive). The NADPH fluorescence slope in assay [6] was -0.000371 (inactive). Moreover, the slope in assay [7] was 0.00865 (inactive). Further, in [8], the outcome was inactive.
With `COC(=O)c1nn2c(C(F)(F)F)cc(-c3ccc(Br)o3)nc2c1Br`, the cell count in assay [1] worked out at 510. Besides, the inhibition was -7.1% (inactive) in assay [1], 1.9% (inactive) in assay [2], -2.07% (inactive) in assay [4] and 8.6% (inactive) in [9]. Also, the nuclei count in [2] turned out to be 120%. Besides, the z-score in assay [3] (setting [10]) is -1.65; in [3] (setting [11]) it was -0.461; in [3] (setting [12]), 2.56. Also, in [5], the fluorescence slope was -0.442 (inactive). The NADPH fluorescence slope in assay [6] was -6.2e-05 (inactive). Also, the slope in assay [7] is 0.00401 (inactive). Also, the molecule was classed as inactive in [8].

One may read the inhibition as the relative decrease from the control value, in per cent.

For the origin of these results see PubChem BioAssay.
